Compounds with a hit are over-represented: about 4.8% of the library has one in this group of screens.
PAFAH1B3 inh = inhibitors of human PAFAH1B3; inhibition, % at 3.39 µM; Q15102; recombinant PAFAH1B3, FP-rhodamine probe, fluorescence polarization; 0.28% of 340,000 active;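 active = inhibition above the screen-wide average of all tested compounds plus 3 SD, cut at about 25% in these data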;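 also: 0% = enzyme with DMSO only and 100% = wells lacking PAFAH1B3 protein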
PAFAH2 FP inh = PAFAH2 (human) inhibition; Q99487; recombinant PAFAH2, FP-rhodamine activity probe, fluorescence polarization; inhibition, % at 3.39 µM; 0.99% of 340,000 active; AID 492956;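 active = inhibition above the mean over all tested compounds plus 3 SD, cut at about 30% in these data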;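 also: inhibitors block probe labeling of enzyme so polarization drops; 0% = enzyme with DMSO and 100% = wells lacking PAFAH2 protein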
UCH37 inh = inhibitors of human deubiquitinating enzyme UCH37; Q9Y5K5; purified proteasome/UCH37, Ub-AMC cleavage fluorescence; inhibition, % (no concentration beside the values); 0.33% of 330,000 active; AID 588478;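 active = mean inhibition over replicate wells above about 20%, limit read from the data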;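 also: 0% = compound-free wells with enzyme and 100% = wells lacking proteasome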
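Schedule: 30 min plus 25 min, room temperature / Material: human UCH37 within purified proteasomes / Technique: AMC fluorescence intensity at 355/460 nm / Buffer or medium: pH 7.4 Tris-HCl (50 mM) with ovalbumin, ATP-MgCl2, DTT / Controls: wells without proteasome as full block, compound-free enzyme plus substrate as uninhibited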
PAFAH1B2 FP inh = PAFAH1B2 (human) inhibition. P68402. recombinant PAFAH1B2, FP-rhodamine activity probe, fluorescence polarization. inhibition, % at 3.39 µM. 1.2% of 340,000 active. AID 492953;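 active = inhibition above the mean of all tested compounds plus 3 SD, cut at about 24% in these data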;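 also: 0% = enzyme with DMSO and 100% = wells lacking PAFAH1B2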
NR3A LBD binder = modulators (binders) of human NR3A ligand-binding domain; NR3A LBD differential scanning fluorimetry, Tm shift; 0% = protein alone, 100% = glycine-bound protein; Tm shift relative to glycine control, % at 25 µM; 2.5% of 340,000 active; AID 1259313;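 active = melting temperature shift of at least 10% of the positive control shift, at one fixed dose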
pPAFAH inh = pPAFAH (human) enzyme inhibition; inhibition, % at 3.39 µM; recombinant pPAFAH, FP-rhodamine probe fluorescence polarization; 1.5% of 330,000 active; AID 463082; Q13093;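 active = inhibition above the mean inhibition across the screen plus 3 SD, cut at about 25% in these data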;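 also: inhibitors block binding of the rhodamine activity-based probe so polarization drops; 0% = enzyme with DMSO and 100% = wells lacking pPAFAH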
Target sequence (Q13093 whole entry, looked up): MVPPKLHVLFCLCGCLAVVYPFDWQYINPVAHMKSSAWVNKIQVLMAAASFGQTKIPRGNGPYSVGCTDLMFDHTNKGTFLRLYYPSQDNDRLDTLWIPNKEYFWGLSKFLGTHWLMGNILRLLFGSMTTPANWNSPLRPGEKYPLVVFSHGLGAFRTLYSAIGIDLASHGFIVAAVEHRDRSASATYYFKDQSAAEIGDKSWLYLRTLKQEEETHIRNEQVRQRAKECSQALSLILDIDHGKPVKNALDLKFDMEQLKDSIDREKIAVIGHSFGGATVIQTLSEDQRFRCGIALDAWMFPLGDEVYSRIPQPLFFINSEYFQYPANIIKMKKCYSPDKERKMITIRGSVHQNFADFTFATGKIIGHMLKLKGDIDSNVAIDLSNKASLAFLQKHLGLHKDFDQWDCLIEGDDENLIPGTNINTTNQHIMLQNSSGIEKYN
pPAFAH FP conf = pPAFAH (human) inhibition, confirmed. AID 463230. 72% of 2,300 active. inhibition, % at 3.39 µM. recombinant pPAFAH, FP-Rh probe fluorescence polarization. shares compounds with pPAFAH inh;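 active = mean inhibition of the triplicate above the hit cutoff set for the earlier primary screen, cut at about 25% in these data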;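 also: 0% = enzyme with DMSO and 100% = wells lacking pPAFAH enzyme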
Numbers without * were called inactive; · = not tested or not shown.

SMILES | PAFAH1B3 inh | PAFAH2 FP inh | UCH37 inh | PAFAH1B2 FP inh | NR3A LBD binder | pPAFAH inh | pPAFAH FP conf
O=C(CN1C(=O)NC2(CCCC2)C1=O)NCCc1ccccc1 | 11 | 5 | 1 | 6 | 2 | -2 | ·
CCOc1ccc(NS(=O)(=O)c2ccc(C(=O)NCC3(N(C)C)CCCCC3)cc2)cc1 | 3 | 0 | 2 | 4 | -2 | 52* | 45*
COc1cc(NC(=O)c2ccc(Cl)cc2Cl)ccc1NC(=O)c1cccs1 | 7 | -1 | -67 | 3 | -1 | -2 | ·
COC(=O)c1ccc(C=NNC(=O)C(=O)NCc2ccccc2)cc1 | · | · | 5 | · | · | · | ·
Cc1[nH]c2ccccc2c1N=Nc1ccccc1C(=O)O | 20 | 9 | 12 | 6 | -11 | 47* | 31*
O=C(NC(=O)c1c(F)cccc1F)ON=C1CCCc2occc21 | · | · | -2 | · | · | · | ·
N=C1SC(c2ccccc2)C(=O)N1c1ncc(Cc2ccccc2Cl)s1 (centres undefined) | 0 | 25 | -1 | 13 | -3 | 58* | 71*
CCCCCCCc1nn2c(=O)cc(O)nc2s1 | 2 | -3 | 1 | 9 | -3 | 47* | 10
CC1=C(/C=C/C(C)=C/C=C/C(C)=C/C(=O)Nc2ccc(O)cc2)C(C)(C)CCC1 | 2 | -1 | · | 8 | 17* | 54* | 53*
Cc1ccc(-c2nnc(SCC(=O)NN=Cc3ccccc3C(=O)O)n2-c2ccc(C)cc2)cc1 | · | · | 2 | · | · | · | ·
CCCCCn1c(SCC2CCCO2)nc2cc(C(=O)N3CCC(C(N)=O)CC3)ccc2c1=O (centres undefined) | -4 | -2 | 6 | 3 | 0 | 42* | 23
CC1(c2cccc(Br)c2)NC(=O)N(CC(=O)c2ccc3c(c2)OCCO3)C1=O (centres undefined) | -1 | 2 | -3 | 7 | -2 | 38* | 2
O=C1NC(=Nc2ccccc2)S/C1=C\C=C\c1ccco1 | 13 | 30 | 5 | 3 | 11* | 60* | 38*
Oc1ccc2ccccc2c1N=Nc1ccc(F)cc1 | -43 | -113 | 4 | -42 | 0 | -6 | ·
CC1=C([N+](=O)[O-])C(c2cccc(Br)c2)C2=C(N1)c1ccccc1C2=O (centres undefined) | 3 | 5 | 9 | 6 | 4 | 38* | 26*
COc1ccc(-c2csc(NC(=O)c3ccc(C(C)(C)C)cc3)c2C(=O)O)cc1 | · | · | -25 | · | -1 | 37* | 41*
O=C(O)c1cc(-c2ccco2)nn1-c1cccc(Cl)c1 | 12 | 16 | -3 | 9 | 0 | 40* | 16
COc1cc(C=NN=C(N)c2nonc2N)cc(OC)c1O | · | · | 11 | · | · | · | ·
N#CC1=C(N)N2C(=C(C#N)C1c1ccc(Br)cc1)Nc1ccccc12 (centres undefined) | · | · | -10 | · | 23* | 63* | 71*
Cc1ccc(C(=O)NNC(=O)CCCN2C(=O)/C(=C/c3ccccc3Cl)SC2=S)cc1 | -12 | 3 | 0 | 2 | -12 | 46* | 53*
CN(C(=O)CC1C(=O)NCCN1Cc1ccc(F)c(F)c1)C1CCOCC1 (centres undefined) | -1 | 3 | -5 | 2 | 1 | 59* | 2
CC(CC(=O)Nc1cc(C)ccn1)=NNC(=O)C(=O)NC(C)C | · | · | 6 | · | · | · | ·
CCc1ccc(CNC(=O)Cc2ccc(NC(=O)C3=C(C)OCCS3)cc2)cc1 | 1 | 10 | · | 3 | 0 | 36* | 20
CC(=NNC(=O)CNC(=O)c1cccnc1)c1ccco1 | · | · | 4 | · | · | · | ·
Nc1ccc(O)cc1C(=O)OCC(=O)c1ccc(C2CCCCC2)cc1 | 5 | 12 | -20 | 6 | 5 | 51* | 26*

Screening data: PubChem BioAssay, several laboratories
